Measured values published in ChEMBL document CHEMBL4689842, “EUbOPEN Chemogenomics Library wave 1” (2021).
Values joined by “and” are separate entries in the source; they are usually repeats but may differ in a detail not shown here. Equal entries are not always repeated.

Tested on: Fibroblast
Assay: Multiplex assay against human fibroblast
Format: toxicity, cell-based
Procedure, shortened: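 Per cents of healthy-nucleus cells form the tubulin, mitochondrial-mass and membrane-permeability phenotype values. Live cells were stained at seeding with Hoechst33342, BioTracker Green Microtubule Cytoskeleton Dye, MitoTracker Red and Annexin V Alexa Fluor 680. After compound addition they were imaged on a CQ1 microscope at 37°C and 5% CO2, and CellPathfinder machine-learning gating split them into Hoechst high-intensity objects or normal cells, normal cells into healthy, pyknosed or fragmented nuclei, and pyknosed cells into mitotic or apoptotic.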

[1] = 12 h, 1 µM, compound concentration 1 uM, replicate 1
[2] = 12 h, 1 µM, compound concentration 1 uM, replicate 2
[3] = 24 h, 1 µM, compound concentration 1 uM, replicate 1
[4] = 24 h, 1 µM, compound concentration 1 uM, replicate 2
[5] = 12 h, 10 µM, compound concentration 10 uM, replicate 1
[6] = 12 h, 10 µM, compound concentration 10 uM, replicate 2
[7] = 24 h, 10 µM, compound concentration 10 uM, replicate 1
[8] = 24 h, 10 µM, compound concentration 10 uM, replicate 2
[9] = 48 h, 1 µM, compound concentration 1 uM, replicate 1
[10] = 48 h, 1 µM, compound concentration 1 uM, replicate 2
[11] = 48 h, 10 µM, compound concentration 10 uM, replicate 1
[12] = 48 h, 10 µM, compound concentration 10 uM, replicate 2

For `CC(C)C(=O)Nc1n[nH]c2cc(-c3cccc(NS(=O)(=O)C4CC4)c3)ccc12`, the “Population Apoptotic (%)” value [1] was 85% and 80%, the “Population Fragmented Nuclei (%)” value [1] was 36% and 25% and the “Population Healthy Nuclei (%)” value [1] was 36% and 58%. For the same compound, the “Population Hoechst High Intensity Objects (%)” value [1] was 13% and 11%, the “Population Membrane Permeable-Phenotype (%)” value [1] was 8% and 7% and the “Population Mitochondria Different-Phenotype (%)” value [1] was 0% and 6%. The “Population Mitotic Cells (%)” value [1] was 14% and 20%, the “Population Normal (%)” value [1] was 86% and 88% and the “Population Pyknosed Nuclei (%)” value [1] was 26%. The “Population Tubulin-Different-Phenotype (%)” value [1] was 6% and 2%, the “Total Cell Count” value [1] was 151 and 184 and the “Population Apoptotic (%)” value [2] was 100% and 50%. The “Population Fragmented Nuclei (%)” value [2] was 56% and 43%, the “Population Healthy Nuclei (%)” value [2] was 38% and 40% and the “Population Hoechst High Intensity Objects (%)” value [2] was 34% and 18%. The “Population Normal (%)” value [2] was 65% and 81%, the “Population Pyknosed Nuclei (%)” value [2] was 6% and 15% and the “Population Tubulin-Different-Phenotype (%)” value [2] was 15% and 30%. For the same compound, the “Total Cell Count” value [2] was 76 and 79, the “Population Apoptotic (%)” value [3] was 65% and 60% and the “Population Fragmented Nuclei (%)” value [3] was 40% and 28%. For the same compound, the “Population Healthy Nuclei (%)” value [3] was 42% and 54%, the “Population Hoechst High Intensity Objects (%)” value [3] was 8% and 9% and the “Population Membrane Permeable-Phenotype (%)” value [3] was 17% and 7%. For the same compound, the “Population Mitochondria Different-Phenotype (%)” value [3] was 1% and 2%, the “Population Mitotic Cells (%)” value [3] was 34% and 39% and the “Population Normal (%)” value [3] was 91% and 90%. The “Population Pyknosed Nuclei (%)” value [3] was 17%, the “Population Tubulin-Different-Phenotype (%)” value [3] was 8% and 4% and the “Total Cell Count” value [3] was 144 and 207. The “Population Apoptotic (%)” value [4] was 42% and 33%, the “Population Fragmented Nuclei (%)” value [4] was 47% and 51% and the “Population Healthy Nuclei (%)” value [4] was 41% and 36%. The “Population Hoechst High Intensity Objects (%)” value [4] was 23% and 22%, the “Population Membrane Permeable-Phenotype (%)” value [4] was 15% and 11% and the “Population Mitochondria Different-Phenotype (%)” value [4] was 15% and 0%. The “Population Mitotic Cells (%)” value [4] was 57% and 66%, the “Population Normal (%)” value [4] was 76% and 77% and the “Population Pyknosed Nuclei (%)” value [4] was 11% and 12%. The “Population Tubulin-Different-Phenotype (%)” value [4] was 11% and 22% and the “Total Cell Count” value [4] was 82 and 63.
In the case of `C=CC(=O)Nc1ccc2ncnc(Nc3ccc(OCc4cccc(F)c4)c(Cl)c3)c2c1.Cc1ccc(S(=O)(=O)O)cc1`, the “Population Apoptotic (%)” value [1] is reported as 53%, the “Population Fragmented Nuclei (%)” value [1] is reported as 25% and the “Population Healthy Nuclei (%)” value [1] is reported as 37%. The “Population Hoechst High Intensity Objects (%)” value [1] was 7%, the “Population Membrane Permeable-Phenotype (%)” value [1] was 28% and the “Population Mitochondria Different-Phenotype (%)” value [1] was 9%. For the same compound, the “Population Mitotic Cells (%)” value [1] was 46%, the “Population Normal (%)” value [1] was 92% and the “Population Pyknosed Nuclei (%)” value [1] was 36%. The “Population Tubulin-Different-Phenotype (%)” value [1] was 26%, the “Total Cell Count” value [1] was 120 and the “Population Apoptotic (%)” value [2] was 50%. The “Population Fragmented Nuclei (%)” value [2] was 6%, the “Population Healthy Nuclei (%)” value [2] was 84% and the “Population Hoechst High Intensity Objects (%)” value [2] was 5%. The “Population Membrane Permeable-Phenotype (%)” value [2] was 3%, the “Population Mitotic Cells (%)” value [2] was 50% and the “Population Normal (%)” value [2] was 94%. For the same compound, the “Population Pyknosed Nuclei (%)” value [2] was 8%, the “Population Tubulin-Different-Phenotype (%)” value [2] was 29% and the “Total Cell Count” value [2] was 77. The “Population Apoptotic (%)” value [5] was 77%, the “Population Fragmented Nuclei (%)” value [5] was 27% and the “Population Healthy Nuclei (%)” value [5] was 38%. For the same compound, the “Population Hoechst High Intensity Objects (%)” value [5] was 15%, the “Population Membrane Permeable-Phenotype (%)” value [5] was 15% and the “Population Mitochondria Different-Phenotype (%)” value [5] was 7%. The “Population Mitotic Cells (%)” value [5] was 22%, the “Population Normal (%)” value [5] was 84% and the “Population Pyknosed Nuclei (%)” value [5] was 33%. For the same compound, the “Population Tubulin-Different-Phenotype (%)” value [5] was 27%, the “Total Cell Count” value [5] was 122 and the “Population Apoptotic (%)” value [6] was 75%. The “Population Fragmented Nuclei (%)” value [6] was 14%, the “Population Healthy Nuclei (%)” value [6] was 79% and the “Population Hoechst High Intensity Objects (%)” value [6] was 10%. For the same compound, the “Population Membrane Permeable-Phenotype (%)” value [6] was 4%, the “Population Mitochondria Different-Phenotype (%)” value [6] was 22% and the “Population Mitotic Cells (%)” value [6] was 25%. The “Population Normal (%)” value [6] was 89%, the “Population Pyknosed Nuclei (%)” value [6] was 6% and the “Population Tubulin-Different-Phenotype (%)” value [6] was 16%. For the same compound, the “Total Cell Count” value [6] was 69, the “Population Apoptotic (%)” value [3] was 65% and the “Population Fragmented Nuclei (%)” value [3] was 26%. The “Population Healthy Nuclei (%)” value [3] was 42%, the “Population Hoechst High Intensity Objects (%)” value [3] was 9% and the “Population Membrane Permeable-Phenotype (%)” value [3] was 31%. For the same compound, the “Population Mitochondria Different-Phenotype (%)” value [3] was 2%, the “Population Mitotic Cells (%)” value [3] was 34% and the “Population Normal (%)” value [3] was 90%. The “Population Pyknosed Nuclei (%)” value [3] was 31%, the “Population Tubulin-Different-Phenotype (%)” value [3] was 40% and the “Total Cell Count” value [3] was 123. The “Population Apoptotic (%)” value [4] was 55%, the “Population Fragmented Nuclei (%)” value [4] was 4% and the “Population Healthy Nuclei (%)” value [4] was 84%. The “Population Hoechst High Intensity Objects (%)” value [4] was 5%, the “Population Membrane Permeable-Phenotype (%)” value [4] was 2% and the “Population Mitochondria Different-Phenotype (%)” value [4] was 8%. The “Population Mitotic Cells (%)” value [4] was 44%, the “Population Normal (%)” value [4] was 94% and the “Population Pyknosed Nuclei (%)” value [4] was 10%. The “Population Tubulin-Different-Phenotype (%)” value [4] was 33%, the “Total Cell Count” value [4] was 90 and the “Population Apoptotic (%)” value [7] was 61%. For the same compound, the “Population Fragmented Nuclei (%)” value [7] was 31%, the “Population Healthy Nuclei (%)” value [7] was 39% and the “Population Hoechst High Intensity Objects (%)” value [7] was 8%. The “Population Membrane Permeable-Phenotype (%)” value [7] was 37%, the “Population Mitochondria Different-Phenotype (%)” value [7] was 9% and the “Population Mitotic Cells (%)” value [7] was 38%. The “Population Normal (%)” value [7] was 91%, the “Population Pyknosed Nuclei (%)” value [7] was 28% and the “Population Tubulin-Different-Phenotype (%)” value [7] was 48%. For the same compound, the “Total Cell Count” value [7] was 118, the “Population Apoptotic (%)” value [8] was 53% and the “Population Fragmented Nuclei (%)” value [8] was 12%. For the same compound, the “Population Healthy Nuclei (%)” value [8] was 69%, the “Population Hoechst High Intensity Objects (%)” value [8] was 6% and the “Population Membrane Permeable-Phenotype (%)” value [8] was 14%. For the same compound, the “Population Mitochondria Different-Phenotype (%)” value [8] was 24%, the “Population Mitotic Cells (%)” value [8] was 46% and the “Population Normal (%)” value [8] was 93%. The “Population Pyknosed Nuclei (%)” value [8] was 18%, the “Population Tubulin-Different-Phenotype (%)” value [8] was 32% and the “Total Cell Count” value [8] was 77. For the same compound, the “Population Apoptotic (%)” value [9] was 64%, the “Population Fragmented Nuclei (%)” value [9] was 34% and the “Population Healthy Nuclei (%)” value [9] was 48%. The “Population Hoechst High Intensity Objects (%)” value [9] was 8%, the “Population Membrane Permeable-Phenotype (%)” value [9] was 28% and the “Population Mitochondria Different-Phenotype (%)” value [9] was 0%. The “Population Mitotic Cells (%)” value [9] was 35%, the “Population Normal (%)” value [9] was 91% and the “Population Pyknosed Nuclei (%)” value [9] was 16%. For the same compound, the “Population Tubulin-Different-Phenotype (%)” value [9] was 26%, the “Total Cell Count” value [9] was 112 and the “Population Apoptotic (%)” value [10] was 50%. The “Population Fragmented Nuclei (%)” value [10] was 31%, the “Population Healthy Nuclei (%)” value [10] was 65% and the “Population Hoechst High Intensity Objects (%)” value [10] was 14%. For the same compound, the “Population Membrane Permeable-Phenotype (%)” value [10] was 18%, the “Population Mitochondria Different-Phenotype (%)” value [10] was 8% and the “Population Mitotic Cells (%)” value [10] was 50%. For the same compound, the “Population Normal (%)” value [10] was 85%, the “Population Pyknosed Nuclei (%)” value [10] was 2% and the “Population Tubulin-Different-Phenotype (%)” value [10] was 41%. For the same compound, the “Total Cell Count” value [10] was 106, the “Population Apoptotic (%)” value [11] was 81% and the “Population Fragmented Nuclei (%)” value [11] was 40%. The “Population Healthy Nuclei (%)” value [11] was 50%, the “Population Hoechst High Intensity Objects (%)” value [11] was 18% and the “Population Membrane Permeable-Phenotype (%)” value [11] was 17%. For the same compound, the “Population Mitochondria Different-Phenotype (%)” value [11] was 9%, the “Population Mitotic Cells (%)” value [11] was 18% and the “Population Normal (%)” value [11] was 81%. The “Population Pyknosed Nuclei (%)” value [11] was 8%, the “Population Tubulin-Different-Phenotype (%)” value [11] was 49% and the “Total Cell Count” value [11] was 154. The “Population Apoptotic (%)” value [12] was 100%, the “Population Fragmented Nuclei (%)” value [12] was 22% and the “Population Healthy Nuclei (%)” value [12] was 76%. The “Population Hoechst High Intensity Objects (%)” value [12] was 11%, the “Population Membrane Permeable-Phenotype (%)” value [12] was 12% and the “Population Mitochondria Different-Phenotype (%)” value [12] was 3%. For the same compound, the “Population Mitotic Cells (%)” value [12] was 0%, the “Population Normal (%)” value [12] was 88% and the “Population Pyknosed Nuclei (%)” value [12] was 1%. For the same compound, the “Population Tubulin-Different-Phenotype (%)” value [12] was 6% and the “Total Cell Count” value [12] was 86.
